The record followed here is ChEMBL document CHEMBL1133591, “Potent derivatives of glucagon-like peptide-1 with pharmacokinetic properties suitable for once daily administration” (J Med Chem, 2000).

Series [1] in a line: Plasma half life was determined in pigs. It counts as ADME, organism-based, Sus scrofa. To be noted: pig. A digest of the protocol:
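Landrace × Duroc × Yorkshire pigs, 25–50 kg, two per compound; single sc dose, 0.5 nmol/kg for analogues, 15 nmol/kg for GLP-1. Jugular catheter blood at 0–72 h, extra early samples for GLP-1; EDTA/aprotinin/bacitracin-stabilized plasma. Unextracted plasma assayed by N-terminal-specific GLP-1 radioimmunoassay against spiked pig-plasma calibrators; half-life calculated per pig, reported as mean ± SD.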

Series [2] has as its target Glucagon-like peptide 1 receptor (Homo sapiens, UniProt P43220). Description: Potency measured using recombinant human GLP-1 receptor expressed in Baby Hamster Kidney (BHK)cells. The series is classed as cell-based.

Numbered stars: 1 amine (or outer) side, 2 acyl side, 3 side chain; on linkers, the order of the positions; unused ones are H or OH. Square brackets hold non-standard residues; d marks the D form. Side chains are listed from the residue outwards. Peptide text beside a SMILES is read from it. * marks the point of attachment. ξ: configuration not given here. ξγGlu = O=C(O)C(CCC(=O)[*:2])N[*:1]; Palmitoyl = CCCCCCCCCCCCCCCC(=O)*; X1 = CCCCCCCCCC(CCCCC(=O)*)C(=O)O; ξK = NCCCCC(N)C(=O)O

Chain of Glucagon-like peptide 1 receptor (P43220 whole entry): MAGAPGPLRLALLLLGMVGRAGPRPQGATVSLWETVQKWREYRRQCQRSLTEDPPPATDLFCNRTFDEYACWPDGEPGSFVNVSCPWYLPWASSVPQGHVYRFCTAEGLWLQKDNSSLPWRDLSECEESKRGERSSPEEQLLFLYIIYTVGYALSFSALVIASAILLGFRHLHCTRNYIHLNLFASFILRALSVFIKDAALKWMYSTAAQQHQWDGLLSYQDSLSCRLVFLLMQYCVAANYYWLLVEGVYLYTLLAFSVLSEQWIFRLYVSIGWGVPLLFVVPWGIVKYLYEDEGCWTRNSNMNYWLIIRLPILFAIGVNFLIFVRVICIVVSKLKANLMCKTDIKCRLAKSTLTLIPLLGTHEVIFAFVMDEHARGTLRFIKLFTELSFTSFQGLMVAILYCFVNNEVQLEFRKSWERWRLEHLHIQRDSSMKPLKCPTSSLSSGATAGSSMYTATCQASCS

Take `CCCCCCCCCCCCCCCC(=O)NC(CCC(=O)NCCCC[C@H](NC(=O)[C@@H](NC(=O)[C@H](CC(C)C)NC(=O)[C@H](Cc1c[nH]c2ccccc12)NC(=O)[C@H](C)NC(=O)[C@@H](NC(=O)[C@H](Cc1ccccc1)NC(=O)[C@H](CCC(=O)O)NC(=O)[C@H](CCCN=C(N)N)NC(=O)[C@H](C)NC(=O)[C@H](C)NC(=O)[C@H](CCC(N)=O)NC(=O)CNC(=O)[C@H](CCC(=O)O)NC(=O)[C@H](CC(C)C)NC(=O)[C@H](Cc1ccc(O)cc1)NC(=O)[C@H](CO)NC(=O)[C@H](CO)NC(=O)[C@@H](NC(=O)[C@H](CC(=O)O)NC(=O)[C@H](CO)NC(=O)[C@@H](NC(=O)[C@H](Cc1ccccc1)NC(=O)[C@@H](NC(=O)CNC(=O)[C@H](CCC(=O)O)NC(=O)[C@H](C)NC(=O)[C@@H](N)Cc1c[nH]cn1)[C@@H](C)O)[C@@H](C)O)C(C)C)[C@@H](C)CC)C(C)C)C(=O)NCC(=O)N[C@@H](CCCCN=C(N)N)C(=O)NCC(=O)O)C(=O)O` (stereo not given in full): the half-life in series [1] is 13 h. The EC50 in series [2] was determined as 0.121 nM.
`CCCCCCCCCCCCCCCC(=O)NC(CCC(=O)NCCCC[C@H](NC(=O)CNC(=O)[C@H](CCC(=O)O)NC(=O)[C@H](CC(C)C)NC(=O)[C@H](Cc1ccc(O)cc1)NC(=O)[C@H](CO)NC(=O)[C@H](CO)NC(=O)[C@@H](NC(=O)[C@H](CC(=O)O)NC(=O)[C@H](CO)NC(=O)[C@@H](NC(=O)[C@H](Cc1ccccc1)NC(=O)[C@@H](NC(=O)CNC(=O)[C@H](CCC(=O)O)NC(=O)[C@H](C)NC(=O)[C@@H](N)Cc1c[nH]cn1)[C@@H](C)O)[C@@H](C)O)C(C)C)C(=O)N[C@@H](C)C(=O)N[C@@H](C)C(=O)N[C@@H](CCCN=C(N)N)C(=O)N[C@@H](CCC(=O)O)C(=O)N[C@@H](Cc1ccccc1)C(=O)N[C@H](C(=O)N[C@@H](C)C(=O)N[C@@H](Cc1c[nH]c2ccccc12)C(=O)N[C@@H](CC(C)C)C(=O)N[C@H](C(=O)N[C@@H](CCCN=C(N)N)C(=O)NCC(=O)N[C@@H](CCCN=C(N)N)C(=O)NCC(=O)O)C(C)C)[C@@H](C)CC)C(=O)O` (stereo not given in full) (H-HAEGTFTSDVSSYLEGK([ξγGlu-Palmitoyl])AAREFIAWLVRGRG-OH) gave a half-life in series [1] of 20 h. Further, the EC50 in series [2] stood at 0.0301 nM.
`CCCCCCCCCC(CCCCC(=O)NCCCC[C@H](NC(=O)CNC(=O)[C@H](CCCN=C(N)N)NC(=O)[C@@H](NC(=O)[C@H](CC(C)C)NC(=O)[C@H](Cc1c[nH]c2ccccc12)NC(=O)[C@H](C)NC(=O)[C@@H](NC(=O)[C@H](Cc1ccccc1)NC(=O)[C@H](CCC(=O)O)NC(=O)[C@H](CCCN=C(N)N)NC(=O)[C@H](C)NC(=O)[C@H](C)NC(=O)[C@H](CCC(N)=O)NC(=O)CNC(=O)[C@H](CCC(=O)O)NC(=O)[C@H](CC(C)C)NC(=O)[C@H](Cc1ccc(O)cc1)NC(=O)[C@H](CO)NC(=O)[C@H](CO)NC(=O)[C@@H](NC(=O)[C@H](CC(=O)O)NC(=O)[C@H](CO)NC(=O)[C@@H](NC(=O)[C@H](Cc1ccccc1)NC(=O)[C@@H](NC(=O)CNC(=O)[C@H](CCC(=O)O)NC(=O)[C@H](C)NC(=O)[C@@H](N)Cc1c[nH]cn1)[C@@H](C)O)[C@@H](C)O)C(C)C)[C@@H](C)CC)C(C)C)C(=O)NCC(=O)O)C(=O)O` (stereo not given in full) (H-HAEGTFTSDVSSYLEGQAAREFIAWLVRGK(X1)G-OH) showed a half-life in series [1] of 13 h. Further, in series [2], the EC50 stood at 0.00789 nM.
On to `CCCCCCCCCCCCCCCC(=O)NC(CCC(=O)NCCCC[C@H](NC(=O)CNC(=O)[C@H](CCCN=C(N)N)NC(=O)[C@@H](NC(=O)[C@H](CC(C)C)NC(=O)[C@H](Cc1c[nH]c2ccccc12)NC(=O)[C@H](C)NC(=O)[C@@H](NC(=O)[C@H](Cc1ccccc1)NC(=O)[C@H](CCC(=O)O)NC(=O)[C@H](CCCN=C(N)N)NC(=O)[C@H](C)NC(=O)[C@H](C)NC(=O)[C@H](CCC(N)=O)NC(=O)CNC(=O)[C@H](CCC(=O)O)NC(=O)[C@H](CC(C)C)NC(=O)[C@H](Cc1ccc(O)cc1)NC(=O)[C@H](CO)NC(=O)[C@H](CO)NC(=O)[C@@H](NC(=O)[C@H](CC(=O)O)NC(=O)[C@H](CO)NC(=O)[C@@H](NC(=O)[C@H](Cc1ccccc1)NC(=O)[C@@H](NC(=O)CNC(=O)[C@H](CCC(=O)O)NC(=O)[C@H](C)NC(=O)[C@@H](N)Cc1c[nH]cn1)[C@@H](C)O)[C@@H](C)O)C(C)C)[C@@H](C)CC)C(C)C)C(=O)NCC(=O)O)C(=O)O` (stereo not given in full) (H-HAEGTFTSDVSSYLEGQAAREFIAWLVRGK([ξγGlu-Palmitoyl])G-OH), for which, in series [1], the half-life was 12 h. Besides, in series [2], the EC50 was found to be 0.0364 nM.
`CCCCCCCCCCCCCCCC(=O)NC(CCC(=O)NCCCCC(NC(=O)[C@H](CCC(=O)O)NC(=O)[C@H](CCCN=C(N)N)NC(=O)CNC(=O)[C@H](CCCN=C(N)N)NC(=O)[C@@H](NC(=O)[C@H](CC(C)C)NC(=O)[C@H](Cc1c[nH]c2ccccc12)NC(=O)[C@H](C)NC(=O)[C@@H](NC(=O)[C@H](Cc1ccccc1)NC(=O)[C@H](CCC(=O)O)NC(=O)[C@H](CCCN=C(N)N)NC(=O)[C@H](C)NC(=O)[C@H](C)NC(=O)[C@H](CCC(N)=O)NC(=O)CNC(=O)[C@H](CCC(=O)O)NC(=O)[C@H](CC(C)C)NC(=O)[C@H](Cc1ccc(O)cc1)NC(=O)[C@H](CO)NC(=O)[C@H](CO)NC(=O)[C@@H](NC(=O)[C@H](CC(=O)O)NC(=O)[C@H](CO)NC(=O)[C@@H](NC(=O)[C@H](Cc1ccccc1)NC(=O)[C@@H](NC(=O)CNC(=O)[C@H](CCC(=O)O)NC(=O)CNC(=O)[C@@H](N)Cc1c[nH]cn1)[C@@H](C)O)[C@@H](C)O)C(C)C)[C@@H](C)CC)C(C)C)C(=O)O)C(=O)O` (stereo not given in full) (H-HGEGTFTSDVSSYLEGQAAREFIAWLVRGRE[ξK]([ξγGlu-Palmitoyl])-OH) gave a half-life in series [1] of 11 h. Moreover, in series [2], the EC50 was 0.135 nM.

Usually half-life stands for the time needed for the level to fall by half in the phase considered. Higher therefore signals slow loss. In general, EC50 refers to the midpoint of the concentration-response curve.
